Calls of active or inactive are those of the source. No cut-off for these calls is given here.
What was measured:
[1] = target: T1, Quinolone resistance protein NorA (Staphylococcus aureus) (UniProt P0A0J7); experiment: Inhibition of wild type Staphylococcus aureus NCTC8325-4 NorA assessed as time taken to inhibit ethidium bromide efflux by measuring fluorescence at 100 uM relative to control
T1 sequence (whole entry): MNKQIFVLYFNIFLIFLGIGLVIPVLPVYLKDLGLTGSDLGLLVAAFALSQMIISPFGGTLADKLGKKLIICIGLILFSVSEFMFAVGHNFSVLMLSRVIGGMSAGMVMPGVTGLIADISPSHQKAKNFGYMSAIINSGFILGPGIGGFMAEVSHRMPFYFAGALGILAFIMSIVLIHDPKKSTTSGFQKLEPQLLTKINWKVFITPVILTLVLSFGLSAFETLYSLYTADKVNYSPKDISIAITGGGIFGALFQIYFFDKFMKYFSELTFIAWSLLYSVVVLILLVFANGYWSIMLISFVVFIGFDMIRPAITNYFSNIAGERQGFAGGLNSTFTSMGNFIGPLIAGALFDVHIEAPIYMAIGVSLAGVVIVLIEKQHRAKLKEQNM
Summary of the method: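 Cells grown in Mueller-Hinton broth to OD600 0.74, then loaded with ethidium bromide (25 μM) plus CCCP (100 μM) for 20 min at 20 °C with shaking. Diluted to OD600 0.40, pelleted and held on ice. Resuspended in fresh broth with 10% DMSO final and treatment at 100 μM final; CCCP is the control. Fluorescence (ex 530, em 600 nm) read every second for 300 s. Two-factor ANOVA versus vehicle at t = 300 s.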

Staphylococcus aureus [2] = experiment: Inhibition of Staphylococcus aureus K1758 NorA mutant assessed as inhibition of ethidium bromide efflux by measuring increase in fluorescence at 100 uM after 300 secs
Staphylococcus aureus [3] = experiment: Antimicrobial activity against NorA efflux pump overexpressing Staphylococcus aureus K2378; format: functional
Summary of the method: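 S. aureus K2378 (norA overexpressing); single colony grown to log phase in Mueller-Hinton broth, adjusted by OD600 to 1.0×10^5 CFU/mL final; broth microdilution per CLSI in broth with 2% DMSO; triplicate wells plus bacteria-free background wells; OD600 read after 20 hrs at 37 °C; MIC = concentration with no significant difference (ANOVA) from vehicle control.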

Staphylococcus aureus [4] = experiment: Antimicrobial activity against wild-type Staphylococcus aureus NCTC8325-4; format: functional
Summary of the method: (§1)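 Broth microdilution MIC per CLSI guidelines. Single-colony S. aureus inoculum grown to log phase in Mueller-Hinton broth, adjusted by OD600 to 1.0×10^5 CFU/mL final. Medium contains 2% DMSO (vehicle, negative control); reserpine is the positive control. Triplicate wells, with bacteria-free wells for background subtraction. OD600 read after 20 hrs at 37 °C.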

Staphylococcus aureus [5] = experiment: Antimicrobial activity against Staphylococcus aureus; format: functional; summary of the method: as §1

With `COc1c(C)c(O)c2c(=O)cc(-c3ccc(O)cc3)oc2c1C` the TIME [1] was 0.0833 h and the inhibition (Staphylococcus aureus [2]) was “inactive”.

In the case of `COc1cc(O)c2c(=O)cc(-c3ccc(O)cc3)oc2c1C`, the TIME [1] is reported as 0.0833 h and the inhibition (Staphylococcus aureus [2]) is reported as “inactive”.

For `N#CC(C#N)=NNc1cccc(Cl)c1`, the TIME [1] was 0.0833 h and the inhibition (Staphylococcus aureus [2]) was “inactive”.

For `COc1cc2oc(-c3ccc(O)cc3)cc(=O)c2c(O)c1C` [8-DEMETHYLSIDEROXYLIN], the TIME [1] was 0.0833 h, the inhibition (Staphylococcus aureus [2]) was “inactive” and the MIC (Staphylococcus aureus [3]) was over 300 mg/L.

`COc1ccc2cc3[n+](cc2c1OC)CCc1cc2c(cc1-3)OCO2` [BERBERINE] was tested, and the MIC (Staphylococcus aureus [4]) was 150 mg/L, the MIC (Staphylococcus aureus [3]) was 300 mg/L and the MIC (Staphylococcus aureus [5]) was 150 mg/L.
